ChEMBL document CHEMBL3745677, “Discovery of 6-(4-{[5-Cyclopropyl-3-(2,6-dichlorophenyl)isoxazol-4-yl]methoxy}piperidin-1-yl)-1-methyl-1H-indole-3-carboxylic Acid: A Novel FXR Agonist for the Treatment of Dyslipidemia” (J Med Chem, 2015)

Legend:
[1] = Clearance in cynomolgus monkey at 0.91 mg/kg, iv by LC-MS/MS analysis; assay type: ADME, organism-based, Macaca fascicularis; details: in vivo
How it was run: (§1)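 Sprague Dawley rats, Beagle dogs and Cynomolgus monkeys were dosed IV at 1 mg/kg (rat, dog) or 0.91 mpk (monkey) in 5% Solutol/5% EtOH in saline. Oral/nasogastric dosing was 3 mpk in 1.0% CMC/0.25% PS80/0.05% antifoam in purified water. Samples were processed to plasma and analysed by LC-MS/MS; values are mean ± SD, N=2-3.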

[2] = AUC (0 to 24 hrs) in cynomolgus monkey at 3 mg/kg, po by LC-MS/MS analysis; assay type: ADME, organism-based, Macaca fascicularis; set-up: time < 24 hr, dose 3 mg/kg, route oral; details: in vivo; how it was run: as §1
Mus musculus [3] = test: Antidyslipidemic activity in western-diet fed mouse expressing LDL-receptor (-/-) assessed as decrease in total cholesterol level administered once daily for a week via gavage […]; assay type: functional; details: po
How it was run: (§2)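 Male LDLR null mice, six per group, were gavaged once daily for one week with compound (in situ sodium salt) or vehicle (5% Solutol, 5% EtOH, 1% wt/v CMC) at 5 mL/kg. On day 7 they were bled by cardiac puncture under CO2 anaesthesia. Serum cholesterol and triglycerides were measured enzymatically on a clinical chemistry analyser (mean ± SD, n=6). ED50 was obtained by nonlinear regression.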

[4] = AUC (0 to 24 hrs) in Sprague-Dawley rat at 1 mg/kg, iv by LC-MS/MS analysis; assay type: ADME, organism-based; set-up: dose 1 mg/kg, time < 24 hr, route intravenous; details: in vivo; how it was run: as §1
Rattus norvegicus [5] = test: Antidyslipidemic activity in ZDF rat assessed as LDL/IgHDL level at 10 mg/kg for 9 days by FPLC analysis (reference value: 17.8 mg/dL); assay type: functional, Zucker
[6] = Terminal half life in beagle dog at 3 mg/kg, po by LC-MS/MS analysis; assay type: ADME, organism-based, Canis lupus familiaris; details: in vivo, read-out: beta t1/2 (converted)
How it was run: (§3)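 Oral/nasogastric dosing at 3 mpk in 1.0% CMC/0.25% PS80/0.05% antifoam in purified water. Plasma samples collected and analyzed by LC-MS/MS; parameters reported as mean ± SD, N=2-3.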

[7] = Tmax in cynomolgus monkey at 3 mg/kg, po by LC-MS/MS analysis; assay type: ADME, organism-based, Macaca fascicularis; details: in vivo; how it was run: as §3
Rattus norvegicus [8] = test: Antidyslipidemic activity in ZDF rat assessed as LDL/IgHDL level at 10 mg/kg cotreated with 0.3 mg/kg rosiglitazone for 9 days by FPLC analysis (reference value: 17.8 mg/dL); assay type: functional, Zucker
Mus musculus [9] = test: Antidyslipidemic activity in western-diet fed mouse expressing LDL-receptor (-/-) assessed as decrease in triglyceride level at 30 mg/kg qd for a week administered via gavage […]; assay type: functional; details: po; how it was run: as §2
[10] = biological target: T1, Mineralocorticoid receptor (Homo sapiens, UniProt P08235); test: Agonist activity at mineralocorticoid receptor (unknown origin) expressed in HEK293 cells assessed as transcriptional activation; assay type: cell-based
T1 sequence (P08235 whole entry): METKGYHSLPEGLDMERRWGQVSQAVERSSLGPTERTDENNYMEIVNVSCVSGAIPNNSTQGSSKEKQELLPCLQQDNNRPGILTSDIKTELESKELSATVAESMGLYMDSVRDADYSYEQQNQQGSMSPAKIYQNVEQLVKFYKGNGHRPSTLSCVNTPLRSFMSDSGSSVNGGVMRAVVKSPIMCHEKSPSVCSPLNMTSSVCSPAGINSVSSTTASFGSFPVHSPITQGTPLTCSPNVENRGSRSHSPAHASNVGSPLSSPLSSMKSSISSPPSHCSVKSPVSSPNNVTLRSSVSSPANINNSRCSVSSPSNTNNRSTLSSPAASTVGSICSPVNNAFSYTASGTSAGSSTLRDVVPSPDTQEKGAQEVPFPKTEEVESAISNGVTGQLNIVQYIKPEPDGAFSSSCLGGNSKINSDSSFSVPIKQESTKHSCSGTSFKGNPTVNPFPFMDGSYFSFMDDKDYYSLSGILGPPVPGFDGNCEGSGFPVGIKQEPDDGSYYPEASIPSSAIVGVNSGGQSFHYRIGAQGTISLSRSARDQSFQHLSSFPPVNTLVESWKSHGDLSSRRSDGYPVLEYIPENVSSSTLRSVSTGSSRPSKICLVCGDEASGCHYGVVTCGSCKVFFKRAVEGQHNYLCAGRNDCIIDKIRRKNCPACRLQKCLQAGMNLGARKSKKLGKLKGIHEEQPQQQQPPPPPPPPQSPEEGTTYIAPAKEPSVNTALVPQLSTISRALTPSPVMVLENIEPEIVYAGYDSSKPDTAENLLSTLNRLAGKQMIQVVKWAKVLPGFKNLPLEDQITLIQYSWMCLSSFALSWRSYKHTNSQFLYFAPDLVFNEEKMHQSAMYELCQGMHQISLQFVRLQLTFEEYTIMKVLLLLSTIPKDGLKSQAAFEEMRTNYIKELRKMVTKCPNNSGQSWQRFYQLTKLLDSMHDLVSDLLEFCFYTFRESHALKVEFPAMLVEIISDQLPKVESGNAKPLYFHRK

[11] = Initial plasma concentration in beagle dog at 1 mg/kg, iv by LC-MS/MS analysis; assay type: ADME, organism-based, Canis lupus familiaris
How it was run: (§4)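 Intravenous dose given in 5% Solutol / 5% EtOH in saline (1 mg/kg rat and dog, 0.91 mpk monkey). Plasma samples collected and analyzed by LC-MS/MS; parameters reported as mean ± SD, N=2-3.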

[12] = Oral bioavailability in cynomolgus monkey at 3 mg/kg by LC-MS/MS analysis; assay type: ADME, organism-based, Macaca fascicularis; details: in vivo
How it was run: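 Bioavailability calculated from a 3 mpk oral/nasogastric dose (1.0% CMC/0.25% PS80/0.05% antifoam in water) against a 0.91 mpk IV dose (5% Solutol/5% EtOH in saline). Plasma analyzed by LC-MS/MS; mean ± SD, N=2-3.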

Mus musculus [13] = test: Antidyslipidemic activity in western-diet fed mouse expressing LDL-receptor (-/-) assessed as decrease in total cholesterol level at 3 mg/kg qd for a week administered via gavage […]; assay type: functional; details: po; how it was run: as §2
[14] = Terminal half life in cynomolgus monkey at 3 mg/kg, po by LC-MS/MS analysis; assay type: ADME, organism-based, Macaca fascicularis; details: in vivo, read-out: beta t1/2 (converted); how it was run: as §3
Rattus norvegicus [15] = test: Antidyslipidemic activity in ZDF rat assessed as LDL/IgHDL level at 3 mg/kg for 9 days by FPLC analysis (reference value: 17.8 mg/dL); assay type: functional, Zucker
[16] = Terminal half life in cynomolgus monkey at 0.91 mg/kg, iv by LC-MS/MS analysis; assay type: ADME, organism-based, Macaca fascicularis; details: in vivo, read-out: beta t1/2 (converted); how it was run: as §4
[17] = Cmax in rat at ED50 dose for lipid modulation; assay type: ADME, organism-based; details: in vivo

clearance [1]: 6 mL/min/kg
AUC(0-t) at 24 h [2]: 1810 ng·h/mL
AUC(0-t) at 24 h [4]: 577 ng·h/mL
half-life [6]: 7 h
Tmax [7]: 3.33 h
EC50 [10]: > 10 µM
C0 [11]: 1180 ng/mL
bioavailability [12]: 24%
half-life [14]: 9 h
half-life [16]: 5 h
Cmax [17]: 4.62 ng/mL
Compound: Cn1cc(C(=O)O)c2ccc(N3CCC(OCc4c(-c5c(Cl)cccc5Cl)noc4C4CC4)CC3)cc21 [TERN-101]
ED50 (Mus musculus [3]): 2 mg/kg
Activity (Rattus norvegicus [5]): 12.5 mg/dL
Activity (Rattus norvegicus [8]): 20.3 mg/dL
inhibition in vivo at 30 mg/kg (Mus musculus [9]): 83%
inhibition in vivo at 3 mg/kg (Mus musculus [13]): 57%
Activity (Rattus norvegicus [15]): 10.8 mg/dL
